The values below come from ChEMBL document CHEMBL1126730, “Synthesis and pharmacological evaluation of 4a-phenanthrenamine derivatives acting at the phencyclidine binding site of the N-methyl-D-aspartate receptor complex” (J Med Chem, 1993).

The target in data set [1] is T1, Glutamate NMDA receptor (Rattus norvegicus) (UniProt P35439+Q00959+Q00960+Q00961+Q62645+Q8VHN2+Q9R1M7). Kind of data set: Percent inhibition at PCP site of NMDA receptor complex was measured by displacement of […] in whole rat brain homogenate at 10 E-7 M. It is filed as tissue-based. The method, boiled down:
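[3H]TCP displacement from rat brain membrane preparation (cortical membranes in the methods; whole-brain homogenate in the assay description), following a previously published procedure.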
A general note: In a radioligand displacement assay an active substance lowers the binding of a labelled ligand.

For data set [2], the target named is Glutamate NMDA receptor. Kind of data set: Binding affinity towards PCP site of the NMDA receptor was measured by displacement of […] in […]. Type of data set: tissue-based, Brain.
The target in data set [3] is T1, Glutamate NMDA receptor (Rattus norvegicus). Kind of data set: Evaluated in vivo for its NMDA antagonist activity by the inhibition of NMDA-induced lethality in mice. Type of data set: functional, organism-based. Particulars: Mus musculus; target entry is the homologue from another species. The method, boiled down: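 CF-1 mice, 22-28 g. Test agent or vehicle (0.9% saline, 5 mL/kg) was given by retrobulbar injection 5 min before a 25 mg/kg NMDA bolus given retrobulbar in the other eye. Endpoint was prevention of lethality.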

The species named for data set [4] is Mus musculus. Kind of data set: Testing for ataxia was done by using an inverted screen technique. It is filed as functional. The method, boiled down: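 Inverted-screen test in CF-1 mice (22-28 g), scored 5 min after retrobulbar test agent in 0.9% saline (5 mL/kg), immediately before NMDA injection.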
A short description of data set [5]: Partition coefficient was measured using a standard shake flask (SF) method at pH 7.4. Type of data set: physicochemical. Particulars: octanol/water. The method, boiled down:
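Shake-flask partitioning at pH 7.4.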

Data set [6] can be described thus: Partition coefficient (logP) (HPLC). It is filed as physicochemical. Particulars: octanol/water.
Data set [7] deals with Glutamate NMDA receptor. Kind of data set: Ability to inhibit glutamate induced accumulation of [45 [Ca2+]] in cultured rat cortical neurons. Type of data set: functional. The method, boiled down:
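Fetal rat cortical hemisphere dissociated cultures used on day 14-16 after plating. Medium was serum- and Mg-free HBSS with 1.4 mM CaCl2, pH 7.4 (35 mM bicarbonate), 37 °C, 5% CO2. Cells were exposed 30 min to 100 μM L-glutamate (final) plus [45Ca2+] (2 μCi/mL) ± test agent, washed with saline, lysed, and counted. Baseline was subtracted.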

Usually inhibition stands for the percentage by which the read-out fell short of the control. High values mean a response far below the control, low ones a response near the control. In data set [1], `CNC12CC=CCC1CC(C)(C)c1ccccc12` (stereo not given) yielded an inhibition of 0%.
For `CNC1(C)c2ccccc2CCC12CCCC2` (stereo not given), in data set [1], the inhibition was determined as 5%.
One may read the IC50 as the point on the concentration scale where inhibition reaches its midpoint. A lower IC50 goes with higher potency. With `CN[C@]12CCCCC1CSc1ccccc12` (stereo not given in full), in data set [2], the IC50 worked out at 30 nM. That is a double-digit nanomolar value.
`CN[C@@]12CCCCC1CSc1ccccc12` (stereo not given in full) gave an IC50 in data set [2] of 199 nM.
Usually ED50 stands for the dose that gives a 50% effect, or the effect in half of the subjects. Low readings indicate greater potency, high ones weaker potency. In the case of `NC12CCCCC1COc1ccccc12` (stereo not given), in data set [3], the ED50 was determined as 5.7 mg/kg. Further, the IC50 in data set [2] was 178 nM. Also, in data set [4], the Ataxia was 10 mg/kg.
As for `CNC12CC=CCC1CC(C)c1ccccc12` (stereo not given), in data set [2], the IC50 was 654 nM.
The logD is the decadic logarithm of the distribution of all forms, ionised or not, between an organic phase and buffer at a given pH. Low values mean a more hydrophilic compound, high ones a more lipophilic compound. One may read the logP as the decadic logarithm of the partition coefficient of the neutral form, usually between octanol and water. Turning to `CC1CC2CC=CCC2(N)c2ccccc21` (stereo not given), the logD in data set [5] was found to be 1.89. In addition, in data set [6], the logP was determined as 3.4. In data set [2], the IC50 came to 2460 nM.
Molecule `C[C@]12N[C@H](Cc3ccccc31)c1ccccc12` [DIZOCILPINE] had an Ataxia in data set [4] of 0.3 mg/kg.
`NC12CCCCC1CCc1ccccc12` (stereo not given) gave an ED50 in data set [3] of 0.64 mg/kg.
In data set [5], `CCNC12CCCCC1CCc1ccccc12` (stereo not given) showed a logD of 1.15. For the same molecule, the logP in data set [6] came out at 3.41. Moreover, the IC50 in data set [2] amounted to 199 nM.
Turning to `CNC12CCCCC1CC(C)c1ccccc12` (stereo not given), in data set [2], the IC50 was 317 nM.
For `CNC12CCCCC1COc1ccccc12` (stereo not given), the IC50 in data set [7] stood at 2300 nM; in data set [2] it was 113 nM. The same molecule came in with a logD in data set [5] of 0.96. In data set [6], this molecule showed a logP of 3.31. This molecule also showed an ED50 in data set [3] of 3.7 mg/kg. The molecule also registered an Ataxia in data set [4] of 0.63 mg/kg.
With `C=CCNC12CCCCC1CCc1ccccc12` (stereo not given), the IC50 came out at 920 nM in data set [7] and 86 nM in data set [2]. In data set [3], this molecule displayed an ED50 of 10 mg/kg. This molecule also showed an Ataxia in data set [4] of less than 1 mg/kg.
In data set [1], `NC1c2ccccc2CCC12CCCC2` (stereo not given) came in with an inhibition of 8%.
With `CNC12CCCCC1CCc1ccccc12` (stereo not given), the IC50 in data set [7] was 310 nM; in data set [2], 14.7 nM. This molecule also came in with a logP in data set [6] of 3.25. In addition, the 50% effect level in data set [3] (ED50) was put at a dose of 0.54 mg/kg. Further, the Ataxia in data set [4] turned out to be 0.44 mg/kg.
In the case of `CNC1(c2ccccc2Cl)CCCCC1=O` (stereo not given) [KETAMINE], the concentration for half-maximal inhibition (IC50) in data set [7] came out at 8860 nM. Also, the logD in data set [5] worked out at 2.18. The molecule further yielded an ED50 in data set [3] of 6 mg/kg. This molecule showed an Ataxia in data set [4] of 10 mg/kg.
Consider `COc1ccc2c(c1)C1(N)CCCCC1CC2` (stereo not given), for which the 50% inhibitory concentration (IC50) in data set [7] turned out to be 440 nM; in data set [2] it was 18 nM. The molecule also displayed an ED50 in data set [3] of 1.2 mg/kg. In addition, in data set [4], the Ataxia amounted to 1.3 mg/kg.
Turning to `CNC12CC=CCC1CCc1ccccc12` (stereo not given), the values for the IC50 in data set [7] and in data set [2] were 400 nM and 27.3 nM, respectively. Besides, the logP in data set [6] came out at 3.07. The same molecule registered an ED50 in data set [3] of 1.8 mg/kg. This molecule gave an Ataxia in data set [4] of 0.6 mg/kg.
As for `c1ccc(C2(N3CCCCC3)CCCCC2)cc1` [PHENCYCLIDINE], the IC50 in data set [7] was determined as 200 nM. The 50% effect level in data set [3] (ED50) was put at a dose of 0.55 mg/kg. In data set [4], this molecule returned an Ataxia of 1 mg/kg.
The molecule `N#CC1CCC2(N)c3ccccc3CCC2C1` (stereo not given) came in with an inhibition in data set [1] of 2%.
As for `CNC12CC=CCC1CSc1ccccc12` (stereo not given), the IC50 worked out at 420 nM in data set [7] and 69 nM in data set [2]. For the same molecule, it took a dose of 2 mg/kg to reach the 50% effect level in data set [3] (ED50). The molecule also had an Ataxia in data set [4] of 1.8 mg/kg.
Take `CNC12CC=CCC1CCc1sccc12` (stereo not given): the half-inhibitory concentration (IC50) in data set [2] was determined as 57 nM.
The same measure, in the same setting: the value for `NC12CC=CCC1COc1ccccc12` (stereo not given) was 399 nM.
`CNC12CC(O)CCC1CCc1ccccc12` (stereo not given): the logP in data set [6] was found to be 2.37. Further, in data set [2], the IC50 is 500 nM.
Molecule `CC1(N)c2ccccc2CCC12CCCC2` (stereo not given) yielded an inhibition in data set [1] of 5%.
As to `CNC12CCCCC1CC(=O)c1ccccc12` (stereo not given), in data set [5], the logD was 0.78. In data set [6], the log partition coefficient (logP) worked out at 2.41. The molecule further came in with an IC50 in data set [2] of 270 nM.
Take `CCNC12CCCCC1CSc1ccccc12` (stereo not given): the IC50 in data set [2] was found to be 523 nM.
As for `CN[C@]12CCCCC1Cc1ccccc12` (stereo not given in full), the values for the half-maximal inhibitory concentration (IC50) in data set [7] and in data set [2] were 120 nM and 10.1 nM, respectively. Besides, it took a dose of 0.1 mg/kg to reach the 50% effect level in data set [3] (ED50).
In data set [1], `NCC1CCC2(N)c3ccccc3CCC2C1` (stereo not given) gave an inhibition of 1%.
For `NC12CCCCC1CCc1ccccc12` (single isomer, unassigned; form 1), the IC50 in data set [7] was determined as 480 nM; in data set [2], 11.3 nM. This molecule gave an Ataxia in data set [4] of less than 0.3 mg/kg.
